Results as given in ChEMBL document CHEMBL4480436, “Lead optimization of selective tubulin inhibitors as anti-trypanosomal agents” (Bioorg Med Chem, 2019).

Columns and labels:
[1] = tested on: Trypanosoma brucei brucei; assay: Inhibition of tubulin polymerization in Trypanosoma brucei brucei Lister 427 assessed as increase in non-polymerized tubulin after 12 hrs by Western blot analysis
In short: (§1)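 Trypanosomes treated with different doses (0.5% DMSO) for 12 h, washed in TDB pH 7.4 and lysed in Pipes pH 6.8/EGTA/MgCl2/0.15% Triton X-100/glycerol buffer, 4 °C, 5 min. Lysate spun 15,000 g 30 min at 4 °C: supernatant taken as non-polymerized tubulin, RIPA-resuspended pellet as polymerized. Equal cell equivalents (1.83 × 10^7) run on 10% SDS-PAGE for western blot.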

[2] = 1-Octanol/DDH2O partition coefficient, log P of the compound incubated for 48 hrs under stirring condition measured by UV-Vis spectrophotometric method; type: physicochemical; details: for logP: octanol/water, 48 h
In short: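 Slow-stir shake method (OECD-based, modified): compound dissolved in water-saturated 1-octanol, centrifuged 5000 rpm 5 min, supernatant mixed with equal volume octanol-saturated water, stirred at room temperature 48 h. Phases separated by centrifugation; octanol-phase UV absorbance read before and after. Log P = log[Ax/(A0−Ax)]. Repeated three times, Mean ± SD.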

[3] = tested on: Trypanosoma brucei brucei; assay: Antiparasitic activity against Trypanosoma brucei brucei Lister 427 assessed as reduction in parasite viability after 48 hrs by MTS assay; type: functional, organism-based; details: Lister 427, 48 h
In short: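 Bloodstream-form Lister 427 grown in HMI-9 with 10% FBS, 37 °C, 7.5% CO2. 5000 cells/well exposed to graded concentrations with 0.1% DMSO for 48 h at 37 °C. MTS/PMS reagent then added, 3 h at 37 °C, formazan read at 490 nm. Quadruplicate data normalized and fitted to dose–response curves for IC50 (Mean ± S.D.).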

HEK293 = assay: Cytotoxicity against HEK293 cells after 48 hrs by MTT assay; type: cell-based; details: Homo sapiens, HEK293, 48 h
In short: (§2)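 Cells kept in RPMI1640 with 10% heat-inactivated FBS, 2 mM L-glutamine, 1 mM pyruvate, pen-strep, 37 °C, 5% CO2. 3000 cells/well seeded 24 h, then exposed to graded concentrations (DMSO ≤0.1% final) for 48 h. Then 0.5 mg/mL MTT 3 h at 37 °C, DMSO solubilization, absorbance 570 nm. Quadruplicate data fitted to dose–response curves for IC50.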

RAW264.7 = assay: Cytotoxicity against mouse RAW264.7 cells after 48 hrs by MTT assay; type: cell-based; details: RAW264.7, 48 h; in short: as §2
[4] = tested on: Trypanosoma brucei brucei; assay: Inhibition of tubulin polymerization in Trypanosoma brucei brucei Lister 427 assessed as decrease in polymerized tubulin after 12 hrs by Western blot analysis; in short: as §1
[5] = Selectivity index, ratio of IC50 for HEK293 cells to IC50 for Trypanosoma brucei brucei Lister 427; type: toxicity; details: human, read-out: Ratio IC50
In short: (§3)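 Ratio of mammalian MTT IC50 (48 h) to T. brucei MTS IC50 (48 h), both from quadruplicate dose–response fits.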

[6] = Selectivity index, ratio of IC50 for mouse RAW264.7 cells to IC50 for Trypanosoma brucei brucei Lister 427; type: toxicity; details: read-out: Ratio IC50; in short: as §3

Structure (SMILES) | inhibition [1] | logP [2] | IC50 [3] [µM] | inhibition [4] | logP at 48 h ([2]; 1-octanol/DDH2O) | IC50 (HEK293) [µM] | IC50 (RAW264.7) [µM] | selectivity ratio [5] | selectivity ratio [6]
CS(=O)(=O)Nc1ccc(NC(=O)c2ccc(Cl)c([N+](=O)[O-])c2)cc1Cl | – | – | > 62.5 | – | – | 204 | 43.6 | < 4 | < 1
Cc1cc(NC(=O)c2ccc(C#N)cc2)ccc1NS(C)(=O)=O | – | – | > 62.5 | – | – | 43.5 | 171 | < 1 | < 3
O=C(Nc1ccc(NS(=O)(=O)C(F)(F)F)c(F)c1)c1cc(C(F)(F)F)cc(C(F)(F)F)c1 | – | – | 9.39 | – | – | 164 | 112 | 17 | 12
CCS(=O)(=O)Nc1ccc(NC(=O)c2cc(C(F)(F)F)cc(C(F)(F)F)c2)cc1Cl | – | – | 1.73 | – | – | 32.2 | 64.1 | 19 | 37
CCS(=O)(=O)Nc1ccc(NC(=O)c2ccc(Cl)cc2)cc1C | – | – | > 62.5 | – | – | 125 | 68.7 | < 3 | < 2
CCS(=O)(=O)Nc1ccc(NC(=O)c2ccc(Cl)cc2)cc1Cl | – | – | 19.1 | – | – | > 250 | > 250 | > 13 | > 13
CS(=O)(=O)Nc1ccc(NC(=O)c2ccc(Cl)cc2)cc1F | – | – | > 62.5 | – | – | 216 | 22.2 | < 4 | < 1
N#Cc1ccc(C(=O)Nc2ccc(NS(=O)(=O)C(F)(F)F)c(Cl)c2)cc1 | – | – | 11 | – | – | > 250 | > 250 | > 23 | > 23
CCS(=O)(=O)Nc1ccc(NC(=O)c2cc(C(F)(F)F)cc(C(F)(F)F)c2)cc1C | – | – | 12.5 | – | – | 126 | 124 | 10 | 10
CCS(=O)(=O)Nc1ccc(NC(=O)c2ccc(Cl)c([N+](=O)[O-])c2)cc1F | – | – | 8.39 | – | – | 83.7 | 198 | 10 | 24
O=C(Nc1ccc(NS(=O)(=O)C(F)(F)F)c(F)c1)c1ccc(Cl)c([N+](=O)[O-])c1 | – | – | 16.8 | – | – | 194 | 188 | 12 | 11
CS(=O)(=O)Nc1ccc(NC(=O)c2ccc(Cl)c([N+](=O)[O-])c2)cc1F | – | – | > 62.5 | – | – | 23.1 | 102 | < 1 | < 2
O=C(Nc1ccc(NS(=O)(=O)C(F)(F)F)c(Cl)c1)c1ccc(Cl)c([N+](=O)[O-])c1 | – | – | 47.6 | – | – | 228 | 31.7 | 5 | 1
CCS(=O)(=O)Nc1ccc(NC(=O)c2ccc(Cl)c([N+](=O)[O-])c2)cc1OC | – | – | > 62.5 | – | – | 63.6 | 5.66 | < 2 | < 1
CCS(=O)(=O)Nc1ccc(NC(=O)c2cccc(C(F)(F)F)c2)cc1C | – | – | 35.3 | – | – | 210 | 114 | 6 | 3

More lines, main results first:

inhibition [1] | logP [2] | IC50 [3] [µM] | inhibition [4] | logP at 48 h ([2]; 1-octanol/DDH2O) | Structure (SMILES) | IC50 (HEK293) [µM] | IC50 (RAW264.7) [µM] | selectivity ratio [5] | selectivity ratio [6]
Dose-dependent effect | 0.998 | 2.1 | Dose-dependent effect | – | N#Cc1ccc(C(=O)Nc2ccc(NS(=O)(=O)C(F)(F)F)c(F)c2)cc1 | > 250 | > 250 | > 119 | > 119
Dose-dependent effect | 1.957 | 2.93 | Dose-dependent effect | – | Cc1cc(NC(=O)c2cc(C(F)(F)F)cc(C(F)(F)F)c2)ccc1NS(C)(=O)=O | 163 | > 250 | 56 | > 85
– | – | > 62.5 | – | – | CS(=O)(=O)Nc1ccc(NC(=O)c2ccc(Cl)cc2)cc1Cl | 167 | 79.9 | < 3 | < 2
– | – | 16.7 | – | – | Cc1cc(NC(=O)c2cccc(C(F)(F)F)c2)ccc1NS(C)(=O)=O | 194 | 110 | 12 | 7
– | – | 19.4 | – | – | CCS(=O)(=O)Nc1ccc(NC(=O)c2ccc(Cl)c([N+](=O)[O-])c2)cc1C | 144 | 141 | 7 | 7
– | – | – | – | 2.9 | CN(c1ccc(NC(=O)c2ccc(C#N)cc2)cc1OCc1ccc(C(F)(F)F)cc1)S(=O)(=O)Cc1ccccc1 | – | – | – | –
– | – | 33.9 | – | – | CCS(=O)(=O)Nc1ccc(NC(=O)c2cccc(C(F)(F)F)c2)cc1F | 94.8 | 119 | 3 | 4
– | – | 14.1 | – | – | COc1cc(NC(=O)c2ccc(Cl)c([N+](=O)[O-])c2)ccc1NS(=O)(=O)C(F)(F)F | > 250 | > 250 | > 18 | > 18
